Source: PubChem
Rows were chosen to be rich in hits. Some 0.94% of all compounds tested hit in one or more screens of this group.
PKA-R2B act = PKA-R2B complex activation; PKA-R2B holoenzyme dissociation, Cy5-IP20 fluorescence polarization; R2B truncated from residue 108, S112A mutant; 0% DMSO only, 100% 113 µM cGMP; 340,000 compounds, 0.079% hits; activation, % at 11.4 µM; P22694+P31323;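 active means activation above a cutoff set at the mean over all compounds plus 3 SD, cut at about 18% in these data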;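 further: higher means more holoenzyme dissociation and a rise in polarization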
Target sequence (P31323 whole entry, looked up, other chains not shown, the tested form may be a part): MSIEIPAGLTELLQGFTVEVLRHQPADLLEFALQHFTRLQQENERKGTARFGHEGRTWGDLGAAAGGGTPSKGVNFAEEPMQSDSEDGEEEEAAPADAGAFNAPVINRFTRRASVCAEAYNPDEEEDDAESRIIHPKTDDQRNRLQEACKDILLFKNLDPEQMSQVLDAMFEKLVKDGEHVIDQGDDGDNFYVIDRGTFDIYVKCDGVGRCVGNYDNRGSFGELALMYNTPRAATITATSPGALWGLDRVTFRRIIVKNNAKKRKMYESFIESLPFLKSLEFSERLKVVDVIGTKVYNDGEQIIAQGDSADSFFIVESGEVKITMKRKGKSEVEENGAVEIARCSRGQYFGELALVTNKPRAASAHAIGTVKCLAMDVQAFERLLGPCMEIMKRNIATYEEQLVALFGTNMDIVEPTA
PKA-R1A activ = activators of PKA-R1A complex; P00514+P68181; PKA-R1A dissociation, Cy5-IP20 fluorescence polarization; scaled: DMSO 0%, 113 µM cGMP 100%; activation, % at 11.4 µM; 340,000 compounds, 0.083% hits; AID 504707;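 active means percent activation above the mean of all tested compounds plus 3 SD, cut at about 19% in these data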;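 further: higher means more PKAc released from R1A so a rise in polarization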
Fh CTSL1 inh = blocks F. hepatica cathepsin L1 in PFM18AAP counter-screen. recombinant F. hepatica cathepsin L1, Z-Leu-Arg-MCA fluorescence. inhibition, % at 5.96 µM. 300,000 compounds, 0.49% hits;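 active means inhibition above the mean of all tested compounds plus 3 SD, set per screening campaign, cut at about 17% in these data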;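 further: 0% = plate median of test compound wells and 100% = 1 µM Z-Phe-Ala-diazomethylketone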
aDG glyco act = alpha-DG glycosylation activation; 360,000 compounds, 0.22% hits; Pro5-aDG cells, alpha-DG glycosylation AlphaScreen (IIH6); 0% Pro5, 100% B10-LARGE cell signal; AID 624168; activation, % at 10 µM;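 active means activation of at least 8% versus controls, or a plate z-score of at least 8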;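 further: Pro5 are CHO cells carrying HIG-tagged alpha-DG that lacks glycosylation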
UCH37 DUB inh = inhibitors of human deubiquitinating enzyme UCH37; Q9Y5K5; purified proteasome/UCH37, Ub-AMC cleavage fluorescence; inhibition, % (concentration not given with the values); 330,000 compounds, 0.33% hits;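 active means mean inhibition over replicate wells above about 20%, limit read from the data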;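 further: 0% = compound-free wells with enzyme and 100% = wells lacking proteasome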
Target sequence (Q9Y5K5 whole entry, looked up): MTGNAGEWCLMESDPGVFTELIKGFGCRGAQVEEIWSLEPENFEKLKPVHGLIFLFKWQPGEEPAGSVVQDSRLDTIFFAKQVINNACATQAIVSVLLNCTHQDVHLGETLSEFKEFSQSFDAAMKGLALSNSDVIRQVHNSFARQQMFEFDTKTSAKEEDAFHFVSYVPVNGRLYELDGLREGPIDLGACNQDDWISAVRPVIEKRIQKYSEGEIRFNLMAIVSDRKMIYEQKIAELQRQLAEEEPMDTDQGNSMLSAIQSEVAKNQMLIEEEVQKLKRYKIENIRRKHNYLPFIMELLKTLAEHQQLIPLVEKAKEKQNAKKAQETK
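system = Proteasome-associated human UCH37 deubiquitinase | amount = 0.15 nM proteasome as dispensed | medium = pH 7.4 Tris-HCl (50 mM) with ovalbumin, ATP-MgCl2, DTT | incubation = 30 min preincubation with enzyme, 25 min cleavage at room temperature | detection = AMC fluorescence 355/460 nm | read-out basis = percent inhibition | controls = no-proteasome and no-compound wells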
An asterisk follows results filed as active; . = no result given.

SMILES | PKA-R2B act | PKA-R1A activ | Fh CTSL1 inh | aDG glyco act | UCH37 DUB inh
CC(C)NC1=C(Cl)C(=O)c2ccccc2C1=O | -5.2 | -5.1 | 5.5 | 6.3* | 10.4
CC(=O)n1cc(C=NNC(N)=S)c2ccccc21 | . | . | . | . | 6.2
CN(C(=O)C12CC3CC(CC(C3)C1)C2)C1(C)CCS(=O)(=O)C1 (centres undefined) | -5.8 | 2.4 | -5.0 | -0.2 | 30.1*
CC(=NNC(=O)CNC(=O)c1cccnc1)c1ccco1 | . | . | . | . | 3.6
O=C1CCC(=O)N1CCC(c1ccc(F)cc1)c1ccco1 (centres undefined) | 4.5 | -3.0 | 2.1 | 0.3 | 1.6
O=C1C2=C(c3ccccc31)[N+](=O)[C@@H]1CCCC[C@@H]1N2[O-] | -7.4 | -8.5 | -1.5 | 0.0 | 26.5*
COc1ccc(C(C)=NNc2ccccc2Cl)c(O)c1 | . | . | . | . | 3.5
CC1(C)CC(NC(=O)c2cccc(S(=O)(=O)N(Cc3ccccc3)c3ccccc3)c2)CC(C)(C)N1 | -2.7 | -0.6 | 5.1 | 6.8* | -0.2
Cc1nnc2sc(SCC(=O)N3CCCCC3)nn2c1=O | 1.7 | -1.5 | 0.7 | 0.1 | 9.6
NC(=O)c1nsc(C(=O)N(CC(=O)NC2CCCC2)c2cccc(C(F)(F)F)c2)c1N | 2.8 | 9.1 | 20.4* | 0.2 | -24.7
Cc1ccsc1C(=O)Nc1cccc(-n2cnnn2)c1 | -5.2 | -17.1 | 19.1* | -0.4 | 2.1
O=C(COC(=O)C1CCN(c2ccc(C(F)(F)F)cn2)CC1)c1ccc(Cl)cc1 | -2.0 | 3.6 | 5.1 | 0.2 | -3.4
O=C(NN=Cc1ccccc1)c1ccccc1-n1cccc1 | . | . | . | . | 1.8
CCOc1ccc(C(=O)CC(C(=O)O)N2CCCCC2)cc1 (centres undefined) | 18.5* | -4.6 | . | 0.7 | 2.1
CCc1ccc(S(=O)(=O)/N=C2\C=C(NS(=O)(=O)c3ccccc3)C(=O)c3ccccc32)cc1 | 4.7 | 1.2 | . | 1.1 | 13.0
COc1ccc(-c2nc3c(-c4ccccc4)cnn3cc2C)cc1F | -14.7 | 0.0 | 20.3* | -0.1 | 5.6
COc1ccccc1-c1nnc(Sc2nc([N+](=O)[O-])nn2C)o1 | -3.9 | -10.7 | 76.6* | 1.1 | 3.7
CC1CC(C)CN(C(=O)COC(=O)c2ccc([N+](=O)[O-])o2)C1 (centres undefined) | -0.6 | 7.0 | . | 0.3 | 13.5
CC(=O)Nc1ccc(NC2=CC(=NS(=O)(=O)c3cccs3)c3ccccc3C2=O)cc1 | . | . | . | . | 28.8*
CC(C)(C)OC(=O)N[C@@H](COCc1ccccc1)C(=O)N[C@@H](CO)[C@H](O)[C@@H]1C[C@@H]1C(=O)NC1CC1 | -3.9 | 0.9 | -2.8 | 0.2 | 4.3
Cc1nc2ccc(C(=O)NN=Cc3ccccc3O)cc2[nH]1 | . | . | . | . | -34.6
CC(=NNC(=O)c1cccc(S(=O)(=O)N2CCOCC2)c1)c1ccc(OC(F)F)cc1 | . | . | . | . | 0.4
C=CCNC(=S)NN=Cc1ccc(C(F)(F)F)cc1 | . | . | . | . | 0.8
CC(=NNc1ccc(S(=O)(=O)N2CCCCC2)cn1)c1cccc(Br)c1 | . | . | . | . | 3.1
CCN(CC)CCN(C(=O)CCS(=O)(=O)c1ccccc1)c1nc2cc(C)cc(C)c2s1 | 3.4 | -4.5 | 34.4* | 0.6 | 3.6
SMILES | PKA-R2B act | PKA-R1A activ | Fh CTSL1 inh | aDG glyco act | UCH37 DUB inh
CC1(C)CNc2cc([N+](=O)[O-])ccc2S1 | -1.4 | -1.6 | -0.5 | 0.3 | 25.7*
COc1ccc(CC(=O)NN=Cc2ccc(C)s2)cc1 | . | . | . | . | 5.8
COC(C[C@@H]1O[C@H]1[C@@H](O)[C@@H](C)OCc1ccccc1)OC | 6.7 | 7.5 | . | 1.0 | 0.4
Nc1ccc(Nc2ccccc2)c(Cl)c1 | 0.0 | -3.9 | 7.0 | -0.1 | 1.3
CC(=O)/C(N=Nc1ccc(C(=O)O)cc1[N+](=O)[O-])=C(\C)O | 1.3 | 7.3 | 1.2 | 0.1 | 16.5
CCc1ccc(C(C)=NNS(=O)(=O)c2ccc(OC)cc2)s1 | . | . | . | . | 5.2
CN1/C(=C/c2cccc[n+]2CCO)Sc2ccccc21 | 10.3 | 2.7 | 1.0 | 0.0 | 2.5
CC(C)C[C@H](NC(=O)OC(C)(C)C)C(=O)N[C@@H](CO)[C@H](O)[C@@H]1C[C@@H]1C(=O)NC1CC1 | 0.7 | -3.0 | 19.7* | -0.3 | 4.4
CC1(C)CC(=O)/C(=C(\O)CCCN2C(=O)c3ccccc3C2=O)C(=NC(C)(C)C)C1 | . | . | . | . | 0.6
C=CCNC(=S)NNC(=O)C(CCC(C)C)CC(C)(C)O (centres undefined) | 0.5 | 5.2 | -0.4 | 4.1 | 31.2*
Cc1ccc(C(=O)O/N=C\c2ccc(N3CCCCC3)c([N+](=O)[O-])c2)cc1 | 5.9 | 2.1 | -3.2 | 1.3 | .
O=C(CCCN1C(=O)C2CCCCN2C1=O)N1CCN(c2ccc([N+](=O)[O-])cc2)CC1 (centres undefined) | 5.5 | -4.9 | 20.4* | 0.1 | 3.9
C/C(=N/NC(N)=S)c1cc2ccc(O)cc2oc1=O | -1.6 | -1.2 | 20.0* | 0.1 | .
Cc1ccc(/C(O)=C2/C(=O)C(=O)N(CCN3CCOCC3)C2c2cccs2)cc1 (centres undefined) | -4.2 | 3.2 | -2.9 | -0.2 | 23.8*
CCNc1nc(SC)nc(N(C#N)CC(=O)OC)n1 | 1.1 | -8.6 | 62.2* | 0.4 | 0.5
C[C@@H](C(=O)O)[C@@H]1C[C@@]1(C)[C@@H](NC(=O)OCc1ccccc1)c1ccccc1 | 5.2 | 11.8 | -0.9 | 0.0 | 0.8
Cc1ccc2c(c1)c1c3n2CCN(C(=O)CCl)C3CCC1 (centres undefined) | -0.5 | -5.5 | 39.4* | 0.5 | .
CC1CCCC=CC(=O)c2c(O)cc(O)cc2CC(=O)O1 (centres undefined) | . | . | . | . | 2.5
Cc1cccc(C=Nn2c(C3CCCCC3)n[nH]c2=S)c1 | . | . | . | . | 0.7
Cc1cc(C)c2c(CC(=O)O)coc2c1 | -4.8 | -8.2 | -3.2 | -0.1 | 29.2*
Cc1cc(C)cc(NC(=O)C2C3C=CC4(O3)C2C(=O)N(CCCN2CCCC2)C4C(=O)NC2CCCC(C)C2C)c1 (centres undefined) | 2.2 | -6.0 | -3.5 | -0.1 | 4.4
Cc1nn(C)c(C)c1NC(=O)Nc1ccc(Cl)c(Cl)c1 | 3.0 | 7.7 | 19.8* | 0.0 | 1.1
O=C(CNc1cccc2ccccc12)N/N=C/c1ccc([N+](=O)[O-])o1 | -13.5 | 2.0 | 0.2 | 8.2* | .
Cc1csc2c(N3CCN(S(=O)(=O)c4ccc(Cl)cc4)CC3)ncnc12 | -4.9 | 4.2 | 2.6 | 0.2 | 1.8
CCCN(CCC)C(=O)CC(c1ccc(F)cc1)c1ccco1 (centres undefined) | 2.7 | -3.0 | 57.3* | -0.1 | 3.3
O=C(NN1C(=O)/C(=C/C=C/c2ccco2)SC1=S)c1ccccc1O | -0.6 | -7.1 | 2.6 | 0.0 | 8.1
CN(Cc1ccccc1)CC(O)COc1ccc(CNCc2nccn2C)cc1 (centres undefined) | 0.1 | 10.9 | 17.7* | 0.7 | 5.0
O=C(O)c1ccc(NN=C2CCCc3ccccc32)cc1 | . | . | . | . | 22.2*
O=C(CC1SC(=Nc2ccccc2)N(CCCCO)C1=O)NCc1ccccc1 (centres undefined) | -2.0 | -11.7 | 8.9 | -0.2 | 25.9*
COc1ccc2[nH]c(=O)c(C(c3nnnn3C3CCCCC3)N3CCN(C)CC3)cc2c1 (centres undefined) | -8.2 | -2.9 | 1.9 | 0.1 | -232.1
